Results taken from ChEMBL document CHEMBL3804761, “Synthesis of a stable and orally bioavailable englerin analogue” (Bioorg Med Chem Lett, 2016).
Calls of active or inactive are those of the source. The calls are words filed in the database; no cut-off is given here.

Legend:
[1] = Growth inhibition of human SW620 cells incubated for 48 hrs by sulforhodamine B assay; type: functional; settings: SW-620, 48 h; for TGI: read-out: pTGI (converted)
How it was run: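 Tested in the standard NCI 60-cell-line protocol with two-day drug exposure and a sulforhodamine B endpoint. Compounds were first screened at a single final concentration of 10 µM, reported as growth percent. They were then run as five 10-fold dilutions starting from a high concentration of 100 µM to give dose-response curves.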

[2] = Growth inhibition of human UACC257 cells assessed as cell growth at 10 uM incubated for 48 hrs by sulforhodamine B assay relative to control; type: functional; settings: UACC-257, 48 h, read-out: Activity
How it was run: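 NCI 60-cell line standard protocol, one-dose screen: single final concentration 10 µM, 2-day drug exposure, sulforhodamine B (SRB) endpoint; read-out is growth percent relative to untreated control.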

MDA-MB-435 = assay: Growth inhibition of human MDA-MB-435 cells incubated for 48 hrs by sulforhodamine B assay; type: functional; settings: MDA-MB-435, 48 h; for TGI: read-out: pTGI (converted)
How it was run: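 NCI 60-cell-line panel, standard protocol. Cells exposed to compound for two days, growth read by sulforhodamine B staining. Tested at five 10-fold dilutions, top concentration 100 µM, to give dose-response curves.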

EKVX [3] = assay: Growth inhibition of human EKVX cells assessed as cell growth at 10 uM incubated for 48 hrs by sulforhodamine B assay relative to control; type: functional; settings: read-out: Activity
How it was run: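 Run in the standard NCI 60-cell-line screen. Cells were exposed to drug for two days, and the read-out was sulforhodamine B staining. Compound was tested at a single final concentration of 10 µM in every line, and results are reported as growth percent.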

[4] = Plasma concentration in mouse at 20 mg/kg, po administered through gavage after 0.083 hrs by LC-MS/MS analysis; type: ADME, organism-based
How it was run: (§1)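 Ten mice given 20 mg/kg by oral gavage in Labrasol (20 mg/mL solution). Two mice sacrificed at each of 5 min, 15 min, 1 h, 4 h and 8 h. Plasma measured by LC-MS/MS after acetonitrile precipitation with lorazepam internal standard on a C18 UPLC column (calibration 5-500 ng/mL). Mean of two animals per time point.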

[5] = Plasma concentration in mouse at 100 mg/kg, po administered through gavage after 30 mins by LC-MS/MS analysis; type: ADME, organism-based
How it was run: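 Oral gavage to mice in Labrasol vehicle (compound dissolved directly at 20 mg/mL); dose groups 5, 10, 50 and 100 mg/kg. Plasma sampled 30 min after dosing. Analysis by HPLC-MS/MS: acetonitrile protein precipitation with lorazepam internal standard, C18 UPLC column, calibration range 5-500 ng/mL.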

[6] = Plasma concentration in mouse at 20 mg/kg, po administered through gavage after 0.25 hrs by LC-MS/MS analysis; type: ADME, organism-based; how it was run: as §1
[7] = AUClast in mouse at 20 mg/kg, po administered through gavage up to 8 hrs by LC-MS/MS analysis; type: ADME, organism-based; design: time < 8 hr, dose 20 mg/kg, route oral; settings: in vivo
How it was run: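 Mice received 20 mg/kg by oral gavage as a 20 mg/mL solution in Labrasol. Two mice were sacrificed at each of 5 min, 15 min, 1 h, 4 h and 8 h, ten mice in total. Plasma was precipitated with acetonitrile containing lorazepam internal standard and analysed by C18 UPLC-MS/MS, calibrated over 5-500 ng/mL. AUClast was calculated from these time points.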

[8] = Plasma concentration in mouse at 20 mg/kg, po administered through gavage after 1 hr by LC-MS/MS analysis; type: ADME, organism-based; how it was run: as §1
EKVX [9] = assay: Growth inhibition of human EKVX cells incubated for 48 hrs by sulforhodamine B assay; type: functional
How it was run: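 Run in the NCI 60-cell-line protocol, with 2-day drug exposure and sulforhodamine B read-out. Dose-response testing used five 10-fold dilutions starting from a high concentration of 100 µM.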

[10] = Plasma concentration in mouse at 20 mg/kg, po administered through gavage after 8 hrs by LC-MS/MS analysis; type: ADME, organism-based; how it was run: as §1
[11] = Toxicity in po dosed mouse administered through gavage; type: organism-based; settings: in vivo
[12] = Plasma concentration in mouse at 20 mg/kg, po administered through gavage after 4 hrs by LC-MS/MS analysis; type: ADME, organism-based; how it was run: as §1
[13] = target: Protein kinase C (PKC) (Homo sapiens) (UniProt O94806+P41743+P17252+P05129+Q05655+P05771+Q05513+Q02156+P24723+Q15139+Q04759); assay: Activation of PKC in human 786-0 cells at 1 uM; type: cell-based

| Structure (SMILES) | GI50 [1] [µM] | LC50 (50% lethal concentration) [1] [µM] | TGI [1] [µM] | growth at 10 µM [2] [%] | GI50 (MDA-MB-435) [µM] | LC50 (MDA-MB-435) [µM] | TGI (MDA-MB-435) [µM] | growth at 10 µM (EKVX [3]) [%] | concentration at 0.083 h [4] [µg/mL] | concentration at 0.5 h [5] [µg/mL] | concentration at 0.25 h [6] [µg/mL] | AUC(0-t) at 8 h [7] [µg·h/mL] | concentration at 1 h [8] [µg/mL] | GI50 (EKVX [9]) [µM] | CC50 (EKVX [9]; read-out: pLC50 (the source's name) (converted)) [µM] | TGI (EKVX [9]; read-out: pTGI) [µM] | concentration at 8 h [10] [µg/mL] | MTD [11] [mg/kg] | concentration at 4 h [12] [µg/mL] | Activity [13] |
| --- | --- | --- | --- | --- | --- | --- | --- | --- | --- | --- | --- | --- | --- | --- | --- | --- | --- | --- | --- | --- |
| C/C(=C\C(=O)O[C@H]1[C@@H]2[C@H](C)CC[C@H]2[C@]2(C)O[C@@]1(C(C)C)C[C@H]2NC(=O)CO)c1ccccc1 | 45.7 | > 100 | > 100 | 92.4 | 33.9 | > 100 | > 100 | – | – | – | – | – | – | – | – | – | – | – | – | – |
| CC(C)[C@@]12C[C@@H](NC(=O)CO)[C@@](C)(O1)[C@@H]1CC[C@@H](C)[C@H]1[C@@H]2OC(=O)/C=C/c1ccccc1 | 22.4 | > 50.1 | > 50.1 | 104 | 18.2 | > 50.1 | > 50.1 | 69 | 0.01 | ≤ 0.7 | 0.0407 | 0.524 | 0.0732 | 11.2 | > 50.1 | > 50.1 | 0.0678 | 50 | 0.059 | inactive |
| CC(C)[C@@]12C[C@@H](NC(=O)CO)[C@@](C)(O1)[C@@H]1CC[C@@H](C)[C@H]1[C@@H]2OC(=O)/C=C/C1CCCCC1 | > 44.7 | > 44.7 | > 44.7 | 98.2 | > 44.7 | > 44.7 | > 44.7 | – | – | – | – | – | – | – | – | – | – | – | – | – |
| CC(C)[C@@]12C[C@@H](NC(=O)CF)[C@@](C)(O1)[C@@H]1CC[C@@H](C)[C@H]1[C@@H]2OC(=O)/C=C/c1ccccc1 | – | – | – | 105 | – | – | – | – | – | – | – | – | – | – | – | – | – | – | – | – |
| CC(C)[C@@]12C[C@@H](NC(=O)CO)[C@@](C)(O1)[C@@H]1CC[C@@H](C)[C@H]1[C@@H]2OC(=O)c1ccc2ccccc2c1 | 16.6 | 72.4 | 34.7 | 101 | 17 | 63.1 | 32.4 | – | – | – | – | – | – | – | – | – | – | – | – | – |
